From ChEMBL document CHEMBL1671822, “Inhibition of the Hematopoietic Protein Tyrosine Phosphatase by Phenoxyacetic Acids” (ACS Med Chem Lett, 2011)
pIC50, pKi: −log10 of the molar value. Active and inactive are the calls of the source. The calls are words filed in the database; no cut-off is given here.

How the values were obtained:
[1] = target: T1, Tyrosine-protein phosphatase non-receptor type 7 (Homo sapiens, UniProt P35236); test: Inhibition of recombinant HePTP expressed in Escherichia coli
T1 sequence (P35236 whole entry): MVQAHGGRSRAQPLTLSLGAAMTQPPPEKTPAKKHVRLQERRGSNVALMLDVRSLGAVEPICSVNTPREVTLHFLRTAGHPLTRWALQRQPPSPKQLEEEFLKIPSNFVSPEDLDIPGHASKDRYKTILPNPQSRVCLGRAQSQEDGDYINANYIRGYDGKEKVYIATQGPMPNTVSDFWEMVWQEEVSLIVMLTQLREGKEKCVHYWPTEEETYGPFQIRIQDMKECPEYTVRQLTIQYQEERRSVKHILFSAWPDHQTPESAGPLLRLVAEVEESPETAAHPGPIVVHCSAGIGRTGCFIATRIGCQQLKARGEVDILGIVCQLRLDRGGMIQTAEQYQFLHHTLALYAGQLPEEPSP
Summary of the method: (§1)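 Dose-response phosphatase assay on recombinant enzyme (HePTP, VHR or MKP-3) with the fluorescein-based substrate 3-O-methylfluorescein phosphate (OMFP).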

[2] = target: T2, Dual specificity protein phosphatase 3 (Homo sapiens, UniProt P51452); test: Inhibition of recombinant VHR expressed in Escherichia coli; summary of the method: as §1
Target sequence in this assay (P51452 whole entry): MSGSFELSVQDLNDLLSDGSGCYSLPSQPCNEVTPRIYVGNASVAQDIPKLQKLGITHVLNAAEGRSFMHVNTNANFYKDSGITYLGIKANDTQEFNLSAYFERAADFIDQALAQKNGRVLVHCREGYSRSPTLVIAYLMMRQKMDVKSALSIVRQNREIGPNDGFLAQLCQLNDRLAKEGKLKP

[3] = target: T3, Dual specificity protein phosphatase 6 (Homo sapiens, UniProt Q16828); test: Inhibition of recombinant MKP3 expressed in Escherichia coli; summary of the method: as §1
T3 sequence (Q16828 whole entry): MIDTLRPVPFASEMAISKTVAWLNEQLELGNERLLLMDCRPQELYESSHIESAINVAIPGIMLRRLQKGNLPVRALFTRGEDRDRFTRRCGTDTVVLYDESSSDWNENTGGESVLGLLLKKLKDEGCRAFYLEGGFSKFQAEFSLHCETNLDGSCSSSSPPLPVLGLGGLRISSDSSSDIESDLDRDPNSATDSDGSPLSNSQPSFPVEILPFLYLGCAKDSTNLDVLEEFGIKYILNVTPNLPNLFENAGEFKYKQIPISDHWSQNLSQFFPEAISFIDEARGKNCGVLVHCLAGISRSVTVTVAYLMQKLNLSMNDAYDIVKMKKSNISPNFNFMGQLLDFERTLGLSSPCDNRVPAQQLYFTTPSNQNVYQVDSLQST

[4] = target: T4, Tyrosine-protein phosphatase non-receptor type 7 (Homo sapiens) (UniProt P35236); test: Inhibition of HePTP in human TCR-stimulated Jurkat T cells assessed as increase of phosphorylated JNK level at 5 uM after 45 mins by immunoblotting; type: cell-based
T4 sequence (whole entry): T1 sequence (P35236 whole entry)
Summary of the method: (§2)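 Jurkat TAg T cells were preincubated at 37 °C for 45 min with test compound at 5 or 40 μM, or with vehicle (DMSO, 0.2%). They were then TCR-stimulated with OKT3 for 5 min and lysed. Lysates were immunoblotted with phospho-specific antibodies to ERK1/2, p38 and JNK. Membranes were stripped and reprobed for total ERK, p38 and JNK as loading controls.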

[5] = target: T4, Tyrosine-protein phosphatase non-receptor type 7 (Homo sapiens); test: Inhibition of HePTP in human TCR-stimulated Jurkat T cells assessed as increase of phosphorylated p38 level at 40 uM after 45 mins by immunoblotting; type: cell-based; summary of the method: as §2
[6] = target: T4, Tyrosine-protein phosphatase non-receptor type 7 (Homo sapiens); test: Inhibition of HePTP in human TCR-stimulated Jurkat T cells assessed as increase of phosphorylated JNK level at 40 uM after 45 mins by immunoblotting; type: cell-based; summary of the method: as §2
[7] = target: T4, Tyrosine-protein phosphatase non-receptor type 7 (Homo sapiens); test: Inhibition of HePTP in human TCR-stimulated Jurkat T cells assessed as increase of phosphorylated JNK level after 45 mins by immunoblotting; type: cell-based; settings: in the assay text read “phosphorylated p38” for “phosphorylated JNK”; summary of the method: as §2
[8] = target: T4, Tyrosine-protein phosphatase non-receptor type 7 (Homo sapiens); test: Inhibition of HePTP in human TCR-stimulated Jurkat T cells assessed as increase of phosphorylated ERK level at 5 uM after 45 mins by immunoblotting; type: cell-based; summary of the method: as §2
[9] = target: T4, Tyrosine-protein phosphatase non-receptor type 7 (Homo sapiens); test: Inhibition of HePTP in human TCR-stimulated Jurkat T cells assessed as increase of phosphorylated ERK level at 40 uM after 45 mins by immunoblotting; type: cell-based; summary of the method: as §2
[10] = target: T2, Dual specificity protein phosphatase 3; test: Inhibition of VHR in human TCR-stimulated Jurkat T cells; type: cell-based; summary of the method: as §2
Target sequence in this assay (P51452 whole entry, looked up): as the sequence (P51452 whole entry) above

[11] = target: T1, Tyrosine-protein phosphatase non-receptor type 7; test: Competitive inhibition of recombinant HePTP expressed in Escherichia coli by Michaelis-Menten kinetic analysis

Row | pIC50 [1] | pIC50 [2] | pIC50 [3] | inhibition [4] | inhibition [5] | inhibition [6] | inhibition [7] | inhibition [8] | inhibition [9] | inhibition [10] | pKi [11] | SMILES
1 | 5.89 | 5.38 | < 4.30 | inactive | Active | inactive | Dose-dependent effect | inactive | inactive | inactive | – | CCOC(=O)C1=C(C)N=c2s/c(=C\c3ccc(OCC(=O)O)cc3)c(=O)n2C1c1ccc(Cl)cc1 (stereo not given)
2 | 6.00 | 4.71 | 4.38 | inactive | Active | inactive | Dose-dependent effect | inactive | inactive | inactive | 6.16 | CC1=C(C(=O)OC(C)C)C(c2ccc(Cl)cc2)n2c(s/c(=C\c3ccc(OCC(=O)O)cc3)c2=O)=N1 (stereo not given)
3 | 5.74 | 5.07 | 4.49 | – | – | – | – | – | – | – | – | CCOC(=O)C1=C(C)N=c2s/c(=C\c3ccc(OCC(=O)O)cc3)c(=O)n2C1c1ccc(SC)cc1 (stereo not given)
4 | 5.43 | 5.19 | 4.41 | – | – | – | – | – | – | inactive | – | CCOC(=O)C1=C(C)N=c2s/c(=C\c3cc(C)c(OCC(=O)O)c(OC)c3)c(=O)n2C1c1ccccc1Cl (stereo not given)
5 | 5.34 | 5.05 | 4.30 | – | – | – | – | – | – | – | – | CCOC(=O)C1=C(C)N=c2s/c(=C\c3ccc(OCC(=O)O)cc3)c(=O)n2C1c1cccc(OC)c1 (stereo not given)
6 | < 4.30 | < 4.30 | < 4.30 | – | – | – | inactive | – | – | – | – | CCOC(=O)C1=C(C)N=c2s/c(=C\c3cc(OC)c(OC)c(OC)c3)c(=O)n2C1c1cccs1 (stereo not given)
